The record followed here is ChEMBL document CHEMBL1833793 (Bioorg Med Chem Lett, 2011).

Data set [1] in a line: Plasma protein binding in human. Format: ADME, cell-free. To be noted: read-out: PPB (converted).
A further data set has as its target T1, Cytochrome P450 1A2 (Homo sapiens, UniProt P05177).
T1 sequence (P05177 whole entry): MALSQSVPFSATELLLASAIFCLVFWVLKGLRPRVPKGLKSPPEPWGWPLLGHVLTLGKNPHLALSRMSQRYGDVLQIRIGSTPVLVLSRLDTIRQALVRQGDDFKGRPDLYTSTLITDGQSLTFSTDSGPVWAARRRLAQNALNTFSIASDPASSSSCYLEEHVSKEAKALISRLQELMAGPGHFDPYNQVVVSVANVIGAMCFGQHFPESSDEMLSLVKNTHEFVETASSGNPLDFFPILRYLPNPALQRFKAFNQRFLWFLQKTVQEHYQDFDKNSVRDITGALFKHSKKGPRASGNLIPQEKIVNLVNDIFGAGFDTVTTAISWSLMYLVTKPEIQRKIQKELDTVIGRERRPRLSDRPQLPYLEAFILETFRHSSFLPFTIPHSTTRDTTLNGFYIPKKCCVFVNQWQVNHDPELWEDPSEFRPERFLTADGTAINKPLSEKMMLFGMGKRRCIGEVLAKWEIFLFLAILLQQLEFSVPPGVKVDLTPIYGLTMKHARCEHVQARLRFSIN
Briefly: Inhibition of CYP1A2. Format: ADME.

Data set [2] deals with T2, Neuropeptide Y receptor type 1 (Homo sapiens, UniProt P25929).
T2 sequence (P25929 whole entry): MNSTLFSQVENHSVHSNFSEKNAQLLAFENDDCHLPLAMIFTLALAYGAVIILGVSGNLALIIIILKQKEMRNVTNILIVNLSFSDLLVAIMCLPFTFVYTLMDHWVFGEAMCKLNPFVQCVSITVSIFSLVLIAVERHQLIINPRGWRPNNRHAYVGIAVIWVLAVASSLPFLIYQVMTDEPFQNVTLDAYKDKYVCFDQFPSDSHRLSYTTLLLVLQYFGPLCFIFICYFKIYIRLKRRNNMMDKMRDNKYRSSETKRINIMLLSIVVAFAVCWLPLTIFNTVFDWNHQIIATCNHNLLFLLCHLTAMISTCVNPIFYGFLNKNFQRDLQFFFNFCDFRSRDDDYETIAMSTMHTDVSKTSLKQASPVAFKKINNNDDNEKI
Nature of the data set: Antagonist activity at human NPY1 receptor assessed as calcium mobilization by FLIPR assay. Format: functional. In general terms: Calcium flux is commonly read through the fluorescence of an indicator in the cells.

A short description of data set [3]: Apparent permeability from basolateral to apical side of the human Caco2 cells. Format: ADME, cell-based. The settings on record: Caco-2.
A short description of data set [4]: Half life in mouse at 1 mg/kg, iv and 2 mg/kg, po by HPLC analysis. The format is ADME, organism-based. The settings on record: in vivo.
Data set [5] in a line: Plasma concentration in cPP-induced feeding rat model at 3 mg/kg, po after 4 hrs. Format: ADME, organism-based. Set-up: dose 3 mg/kg, route oral. The method, boiled down:
(§1)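 Satellite rats (n = 2/dose per week), cannulated in the lateral cerebral ventricle for the feeding study, dosed orally at 3, 10 or 30 mg/kg as a suspension in 20% HP-β-cyclodextrin. Plasma was sampled 1, 2, 4, 6 or 24 h after dosing, alongside i.c.v. cPP (0.6 nmol) feeding tests. Values are given as mean with SD.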

A short description of data set [6]: Plasma clearance in mouse at 1 mg/kg, iv and 2 mg/kg, po by HPLC analysis. Format: ADME, organism-based.
The nature of data set [7]: Plasma concentration in cPP-induced feeding rat model at 10 mg/kg, po after 1 hr. The format is ADME, organism-based. The arrangement: dose 10 mg/kg, route oral. The gist of the method: (§2)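 Satellite rats (n = 2/dose) sampled each week alongside the cPP feeding test; Lu-series dosed po at 3, 10 or 30 mg/kg as suspension in 20% HP-β-cyclodextrin; plasma (ng/mL) and brain tissue (ng/g) levels taken at 1, 2, 4, 6 and 24 h post-dose; mean ± SD reported.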

Data set [8] in a line: Apparent permeability from apical to basolateral side of the human Caco2 cells. Format: ADME, cell-based. To be noted: Caco-2. In general terms: Passage across Caco-2 layers is used to estimate intestinal permeability.
For data set [9], the target named is Neuropeptide Y receptor type 4 (Homo sapiens, UniProt P50391). Briefly: Antagonist activity at human NPY4 receptor assessed as calcium mobilization by FLIPR assay. Format: functional.
Neuropeptide Y receptor type 4, sequence (P50391 whole entry): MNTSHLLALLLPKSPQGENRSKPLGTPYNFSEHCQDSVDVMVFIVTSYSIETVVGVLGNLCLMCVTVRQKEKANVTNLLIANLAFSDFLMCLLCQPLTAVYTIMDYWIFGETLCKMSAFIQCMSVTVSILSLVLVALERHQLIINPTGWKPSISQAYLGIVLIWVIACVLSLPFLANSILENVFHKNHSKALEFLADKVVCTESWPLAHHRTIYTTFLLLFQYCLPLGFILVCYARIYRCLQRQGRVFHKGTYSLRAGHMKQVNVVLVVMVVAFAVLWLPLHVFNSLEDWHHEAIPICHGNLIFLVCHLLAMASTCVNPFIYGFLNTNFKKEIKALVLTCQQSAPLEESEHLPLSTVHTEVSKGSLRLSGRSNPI
Data set [10] can be described thus: Drug uptake in brain of cPP-induced feeding rat model at 30 mg/kg, po after 1 hr. To be noted: read-out: Drug uptake. Set-up: dose 30 mg/kg, route oral. Format: ADME, organism-based. The gist of the method: as §2
A short description of data set [11]: Plasma concentration in cPP-induced feeding rat model at 30 mg/kg, po after 6 hrs. The format is ADME, organism-based. The arrangement: dose 30 mg/kg, route oral. The method, boiled down: as §1
The subject of a further data set is Liver microsomes. Nature of the data set: Intrinsic clearance in rat liver microsome. Format: ADME. On the technique in general: Microsomes from liver hold many membrane-bound enzymes, among them those of drug oxidation.
The nature of data set [12]: Tmax in mouse at 1 mg/kg, iv and 2 mg/kg, po by HPLC analysis. The format is ADME, organism-based. To be noted: in vivo.
Data set [13] can be described thus: Drug uptake in brain of cPP-induced feeding rat model at 3 mg/kg, po after 4 hrs. Format: ADME, organism-based. Set-up: dose 3 mg/kg, route oral. The settings on record: read-out: Drug uptake. The gist of the method: as §2
For data set [14], the target named is T3, Neuropeptide Y receptor type 5 (Rattus norvegicus, UniProt Q63634).
T3 sequence (Q63634 whole entry): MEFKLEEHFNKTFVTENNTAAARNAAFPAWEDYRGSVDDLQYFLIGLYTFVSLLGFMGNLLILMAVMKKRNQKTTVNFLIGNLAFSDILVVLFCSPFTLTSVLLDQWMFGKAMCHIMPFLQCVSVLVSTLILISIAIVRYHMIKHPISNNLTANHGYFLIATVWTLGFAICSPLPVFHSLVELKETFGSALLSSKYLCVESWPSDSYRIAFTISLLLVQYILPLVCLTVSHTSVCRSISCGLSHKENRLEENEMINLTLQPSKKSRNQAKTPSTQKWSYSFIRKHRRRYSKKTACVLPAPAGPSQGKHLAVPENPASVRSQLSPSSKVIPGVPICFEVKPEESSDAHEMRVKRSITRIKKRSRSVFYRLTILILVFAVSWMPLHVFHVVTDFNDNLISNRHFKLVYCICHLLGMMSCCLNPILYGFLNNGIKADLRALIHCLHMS
Briefly: Antagonist activity at rat NPY5 receptor. The format is functional.

Data set [15] can be described thus: Oral bioavailability in mouse at 2 mg/kg by HPLC analysis. To be noted: in vivo. The format is ADME, organism-based.
Data set [16] in a line: Plasma concentration in cPP-induced feeding rat model at 30 mg/kg, po after 4 hrs. The format is ADME, organism-based. Set-up: dose 30 mg/kg, route oral. The method, boiled down: as §1
Data set [17] in a line: Drug uptake in brain of cPP-induced feeding rat model at 3 mg/kg, po after 2 hrs. The arrangement: dose 3 mg/kg, route oral. The format is ADME, organism-based. The settings on record: read-out: Drug uptake. The gist of the method: as §2
A further data set addresses Cytochrome P450 2C19 (Homo sapiens, UniProt P33261). Briefly: Inhibition of CYP2C19. Format: ADME.
Data set [18] is described as follows: Drug uptake in brain of cPP-induced feeding rat model at 3 mg/kg, po after 1 hr. Format: ADME, organism-based. The arrangement: dose 3 mg/kg, route oral. To be noted: read-out: Drug uptake. The gist of the method:
as §2

Data set [19] in a line: Drug uptake in brain of cPP-induced feeding rat model at 30 mg/kg, po after 6 hrs. The settings on record: read-out: Drug uptake. Set-up: dose 30 mg/kg, route oral. The format is ADME, organism-based. The gist of the method: as §2
Data set [20] concerns the target 5-hydroxytryptamine receptor 2B (Homo sapiens, UniProt P41595). Nature of the data set: Binding affinity to human 5HT2B receptor.
A short description of data set [21]: Half life in Sprague-Dawley rat at 1 mg/kg, iv and 2 mg/kg, po by HPLC analysis. To be noted: in vivo. The format is ADME, organism-based. The method, boiled down:
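Cannulated (jugular and carotid) male Sprague-Dawley rats, 200–250 g, n = 2; 1 mg/kg iv and 2 mg/kg po crossover after 24 h washout; dosed in 20% β-cyclodextrin pH-adjusted with methanesulfonic acid; 12 serial blood samples over 24 h; plasma by LC-MS/MS; noncompartmental analysis.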

5-hydroxytryptamine receptor 2B, sequence (P41595 whole entry): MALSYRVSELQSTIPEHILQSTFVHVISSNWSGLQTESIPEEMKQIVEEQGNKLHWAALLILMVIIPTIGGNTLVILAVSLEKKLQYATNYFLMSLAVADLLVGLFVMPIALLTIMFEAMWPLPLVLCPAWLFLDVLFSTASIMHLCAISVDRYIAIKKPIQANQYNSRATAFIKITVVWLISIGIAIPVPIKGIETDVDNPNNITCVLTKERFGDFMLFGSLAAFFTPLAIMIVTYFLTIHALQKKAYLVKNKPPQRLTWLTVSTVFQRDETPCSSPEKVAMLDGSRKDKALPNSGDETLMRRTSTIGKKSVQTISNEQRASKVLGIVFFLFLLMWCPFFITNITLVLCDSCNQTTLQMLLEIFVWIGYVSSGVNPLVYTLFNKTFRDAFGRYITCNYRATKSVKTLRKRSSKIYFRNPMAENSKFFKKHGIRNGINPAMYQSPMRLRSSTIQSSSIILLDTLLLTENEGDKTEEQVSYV
Cytochrome P450 2C19, sequence (P33261 whole entry): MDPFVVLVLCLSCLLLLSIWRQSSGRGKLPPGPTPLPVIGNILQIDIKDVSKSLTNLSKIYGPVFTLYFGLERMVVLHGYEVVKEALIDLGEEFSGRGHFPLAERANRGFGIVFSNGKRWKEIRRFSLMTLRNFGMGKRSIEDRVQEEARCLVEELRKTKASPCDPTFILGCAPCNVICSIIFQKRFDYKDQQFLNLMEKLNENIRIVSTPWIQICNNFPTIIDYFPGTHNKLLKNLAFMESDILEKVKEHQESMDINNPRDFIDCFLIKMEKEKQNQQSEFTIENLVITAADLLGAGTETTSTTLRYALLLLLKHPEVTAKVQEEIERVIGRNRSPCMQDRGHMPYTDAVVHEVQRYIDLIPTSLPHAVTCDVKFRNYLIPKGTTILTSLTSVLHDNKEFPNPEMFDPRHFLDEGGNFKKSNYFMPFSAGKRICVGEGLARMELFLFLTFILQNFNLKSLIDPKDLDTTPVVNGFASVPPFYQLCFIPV

In general, IC50 refers to the concentration that gives 50% inhibition. A word on the Papp B→A: it is how fast a substance crosses the layer from the basolateral side. Broadly, the half-life is how long it takes for the measured level to halve. As a reminder, the Papp A→B is how fast a substance crosses the layer from the apical side. The term Tmax denotes the time from dosing to the highest level. In general, Ki refers to a measure of affinity in units of concentration, obtained from inhibition or displacement. A lower Ki goes with higher affinity. What is called bioavailability is the share of a dose that reaches the circulation, judged against a reference dose that is usually intravenous. The low end stands for little systemic uptake, the high end for much systemic uptake. `CS(=O)(=O)NC[C@H]1CC[C@H](Nc2nc3c(s2)CCSc2ccccc2-3)CC1`: in data set [1], the fraction unbound was 0.018. Besides, the half-inhibitory concentration (IC50) is above 10000 nM against Cytochrome P450 1A2, above 1000 nM in data set [2], above 1000 nM in [9] and above 10000 nM against Cytochrome P450 2C19. Further, in data set [3], the Papp B→A was determined as 40.4 ×10⁻⁶ cm/s. Further, the values for the half-life in [4] and in data set [21] were 8.2 h and 6.3 h, respectively. Besides, the concentration at 4 h stood at 52 ng/mL in [5], 52 ng/g in data set [13] and 519 ng/mL in [16]. Also, in [6], the clearance is 5 mL/min/kg. Besides, the figures for the concentration at 1 h in data set [7], in data set [10] and in data set [18] were 159 ng/mL, 288 ng/g and 54 ng/g, respectively. Also, in data set [8], the apparent permeability from apical to basolateral (Papp A→B) was determined as 36.7 ×10⁻⁶ cm/s. Further, the concentration at 6 h was 181 ng/mL in [11] and 401 ng/g in [19]. Further, the CL in the data set on Liver microsomes was determined as 40 mL/min. For the same compound, the Tmax in data set [12] turned out to be 1.3 h. The figures for the Ki in data set [14] and in data set [20] were 1.4 nM and 245 nM, respectively. This compound showed a bioavailability in data set [15] of 42%. The concentration at 2 h in data set [17] is 87 ng/g.
